These results are taken from ChEMBL document CHEMBL2086312, “Synthesis and biological evaluation of new 5-benzylated 4-oxo-3,4-dihydro-5H-pyridazino[4,5-b]indoles as PI3Kα inhibitors” (Eur J Med Chem, 2012).

The IC50 is the midpoint of a concentration-inhibition curve.

Test [1] has as its system PC-3. The experiment in a line: Antiproliferative activity against human PC3 cells incubated for 48 hrs by […] dye staining based assay. In kind it is functional, cell-based. As to conditions: PC-3, 48 h. An outline of the steps: (§1)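 Cells were grown per ECACC recommendations and seeded in triplicate at 2 × 10³ (HCT-116) or 4 × 10³ (other lines) per well. After 24 h attachment, they were exposed 48 h to increasing concentrations of 0.1 to 25. Cells were then fixed in cold 90% ethanol/5% acetic acid, nuclei were Hoechst-stained, and nuclei were counted by automated imaging.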

The subject of test [2] is Huh-7. In words: Antiproliferative activity against human HuH7 cells incubated for 48 hrs by […] dye staining based assay. It counts as functional, cell-based. To be noted: Huh-7, 48 h. In short, it runs like this: (§2)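 After 24 h attachment, they were exposed 48 h to increasing concentrations of 0.1 to 25. Cells were then fixed in cold 90% ethanol/5% acetic acid, nuclei were Hoechst-stained, and nuclei were counted by automated imaging.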

Test [3] deals with HCT-116. The experiment in a line: Antiproliferative activity against human HCT116 cells incubated for 48 hrs by […] dye staining based assay. To be noted: HCT-116, 48 h. In kind it is functional, cell-based. An outline of the steps: as §1
Test [4] concerns Caco-2. In words: Antiproliferative activity against human Caco2 cells incubated for 48 hrs by […] dye staining based assay. To be noted: Caco-2, 48 h. In kind it is functional, cell-based. In short, it runs like this: as §2
Test [5] has as its system MDA-MB-231. The experiment in a line: Antiproliferative activity against human MDA-MB-231 cells incubated for 48 hrs by […] dye staining based assay. In kind it is functional, cell-based. To be noted: MDA-MB-231, 48 h. In short, it runs like this: as §2
Test [6] can be described thus: Antiproliferative activity against human Skin fibroblasts incubated for 48 hrs by […] dye staining based assay. To be noted: Skin fibroblast. In short, it runs like this: as §1
Test [7] has as its system NCI-H727. The experiment in a line: Antiproliferative activity against human NCI-H727 cells incubated for 48 hrs by […] dye staining based assay. In kind it is functional, cell-based. To be noted: NCI-H727, 48 h. An outline of the steps:
as §1

For test [8], the target named is PI3-kinase p110-alpha/p85-alpha (Homo sapiens, UniProt P42336). The experiment in a line: Inhibition of PI3K p110alpha/p85alpha by fluorescence based immunoassay. It counts as protein-complex assay. An outline of the steps:
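ADAPTA TR-FRET ADP-detection kinase assay. Detection used 6 nM Eu-anti-ADP antibody, 12 nM Alexa647-ADP tracer and 30 mM EDTA for 30 min. Read-out was excitation 340 nm with 665/615 nm emission ratio, converted to % conversion via an ATP–ADP titration curve.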

Test [9] deals with Cyclin-dependent kinase 5/CDK5 activator 1 (Homo sapiens, UniProt Q00535). In words: Inhibition of human recombinant CDK5/P25 using myelin basic protein substrate. In kind it is protein-complex assay.
Sequence of Cyclin-dependent kinase 5/CDK5 activator 1 (Q00535 whole entry): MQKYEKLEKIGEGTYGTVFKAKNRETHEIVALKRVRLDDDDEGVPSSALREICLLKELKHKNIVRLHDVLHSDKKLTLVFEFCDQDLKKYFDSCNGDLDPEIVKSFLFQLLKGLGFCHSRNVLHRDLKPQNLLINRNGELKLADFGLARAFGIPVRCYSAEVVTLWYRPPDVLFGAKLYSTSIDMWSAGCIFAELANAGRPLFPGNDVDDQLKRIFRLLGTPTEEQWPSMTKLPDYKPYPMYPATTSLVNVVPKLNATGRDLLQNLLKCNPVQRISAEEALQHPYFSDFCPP
Sequence of Cyclin-dependent kinase 5/CDK5 activator 1 (Q15078 whole entry, further chain): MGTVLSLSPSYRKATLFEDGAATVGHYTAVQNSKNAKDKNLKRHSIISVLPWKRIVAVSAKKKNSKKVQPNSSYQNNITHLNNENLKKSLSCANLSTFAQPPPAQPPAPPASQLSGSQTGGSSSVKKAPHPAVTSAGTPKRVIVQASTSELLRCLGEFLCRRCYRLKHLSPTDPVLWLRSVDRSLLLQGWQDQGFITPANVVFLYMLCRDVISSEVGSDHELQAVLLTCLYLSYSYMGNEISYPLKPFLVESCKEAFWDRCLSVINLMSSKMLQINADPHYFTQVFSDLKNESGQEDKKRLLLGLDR
In test [10] the target is Dual specificity tyrosine-phosphorylation-regulated kinase 1A (Rattus norvegicus, UniProt Q63470). The experiment in a line: Inhibition of rat recombinant GST-tagged DYRK1A expressed in Escherichia coli using myelin basic protein substrate.
In test [11] the target is Phosphatidylinositol 4,5-bisphosphate 3-kinase catalytic subunit gamma isoform (Homo sapiens, UniProt P48736). In words: Inhibition of PI3K p110gamma by fluorescence based immunoassay.
Sequence of Phosphatidylinositol 4,5-bisphosphate 3-kinase catalytic subunit gamma isoform (P48736 whole entry, looked up, canonical isoform): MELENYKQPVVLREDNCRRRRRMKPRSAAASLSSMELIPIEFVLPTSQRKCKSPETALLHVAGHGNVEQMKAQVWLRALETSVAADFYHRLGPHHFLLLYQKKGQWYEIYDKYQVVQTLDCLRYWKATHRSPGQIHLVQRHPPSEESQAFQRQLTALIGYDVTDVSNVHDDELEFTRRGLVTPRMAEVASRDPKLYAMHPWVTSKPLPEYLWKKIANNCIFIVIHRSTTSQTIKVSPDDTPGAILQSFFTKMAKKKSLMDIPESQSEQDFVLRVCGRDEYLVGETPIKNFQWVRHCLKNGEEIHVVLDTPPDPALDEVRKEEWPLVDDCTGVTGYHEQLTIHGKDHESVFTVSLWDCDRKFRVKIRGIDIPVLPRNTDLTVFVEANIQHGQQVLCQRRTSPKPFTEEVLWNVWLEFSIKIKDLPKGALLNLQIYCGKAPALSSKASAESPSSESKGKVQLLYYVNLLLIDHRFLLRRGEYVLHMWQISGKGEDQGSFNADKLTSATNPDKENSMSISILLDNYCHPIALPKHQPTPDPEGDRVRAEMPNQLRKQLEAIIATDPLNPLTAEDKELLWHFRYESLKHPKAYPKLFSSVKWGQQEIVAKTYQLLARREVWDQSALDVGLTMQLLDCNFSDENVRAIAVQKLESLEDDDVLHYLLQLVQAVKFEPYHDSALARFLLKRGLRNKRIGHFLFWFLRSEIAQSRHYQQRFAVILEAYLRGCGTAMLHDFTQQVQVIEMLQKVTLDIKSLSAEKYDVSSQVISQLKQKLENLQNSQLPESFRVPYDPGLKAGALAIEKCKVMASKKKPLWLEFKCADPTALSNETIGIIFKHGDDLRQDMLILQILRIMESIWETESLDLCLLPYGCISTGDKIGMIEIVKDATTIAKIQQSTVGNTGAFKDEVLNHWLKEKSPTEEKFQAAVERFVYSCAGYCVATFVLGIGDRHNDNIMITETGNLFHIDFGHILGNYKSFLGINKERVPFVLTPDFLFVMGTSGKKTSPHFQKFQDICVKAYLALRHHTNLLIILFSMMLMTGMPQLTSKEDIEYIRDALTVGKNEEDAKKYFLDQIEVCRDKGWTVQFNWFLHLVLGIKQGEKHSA

Sequence of PI3-kinase p110-alpha/p85-alpha (P27986 whole entry): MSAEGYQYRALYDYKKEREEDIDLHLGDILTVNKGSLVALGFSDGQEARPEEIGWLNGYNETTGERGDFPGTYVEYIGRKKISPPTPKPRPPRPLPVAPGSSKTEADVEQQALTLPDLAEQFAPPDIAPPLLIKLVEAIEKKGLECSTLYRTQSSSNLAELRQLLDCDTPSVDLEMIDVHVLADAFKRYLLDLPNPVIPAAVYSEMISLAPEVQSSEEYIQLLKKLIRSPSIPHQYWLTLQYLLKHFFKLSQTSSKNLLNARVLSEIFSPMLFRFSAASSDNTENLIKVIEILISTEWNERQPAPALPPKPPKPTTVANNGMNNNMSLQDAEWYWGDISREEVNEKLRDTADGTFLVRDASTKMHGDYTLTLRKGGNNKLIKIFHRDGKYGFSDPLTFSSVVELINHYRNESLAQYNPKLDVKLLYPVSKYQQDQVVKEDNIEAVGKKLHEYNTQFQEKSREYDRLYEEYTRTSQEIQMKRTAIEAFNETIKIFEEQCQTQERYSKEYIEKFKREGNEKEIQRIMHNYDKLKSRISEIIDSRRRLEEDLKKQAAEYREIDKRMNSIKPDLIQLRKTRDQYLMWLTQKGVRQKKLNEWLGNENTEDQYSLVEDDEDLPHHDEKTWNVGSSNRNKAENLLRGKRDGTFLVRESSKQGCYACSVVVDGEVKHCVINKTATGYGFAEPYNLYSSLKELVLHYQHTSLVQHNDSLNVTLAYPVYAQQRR
Sequence of PI3-kinase p110-alpha/p85-alpha (P42336 whole entry): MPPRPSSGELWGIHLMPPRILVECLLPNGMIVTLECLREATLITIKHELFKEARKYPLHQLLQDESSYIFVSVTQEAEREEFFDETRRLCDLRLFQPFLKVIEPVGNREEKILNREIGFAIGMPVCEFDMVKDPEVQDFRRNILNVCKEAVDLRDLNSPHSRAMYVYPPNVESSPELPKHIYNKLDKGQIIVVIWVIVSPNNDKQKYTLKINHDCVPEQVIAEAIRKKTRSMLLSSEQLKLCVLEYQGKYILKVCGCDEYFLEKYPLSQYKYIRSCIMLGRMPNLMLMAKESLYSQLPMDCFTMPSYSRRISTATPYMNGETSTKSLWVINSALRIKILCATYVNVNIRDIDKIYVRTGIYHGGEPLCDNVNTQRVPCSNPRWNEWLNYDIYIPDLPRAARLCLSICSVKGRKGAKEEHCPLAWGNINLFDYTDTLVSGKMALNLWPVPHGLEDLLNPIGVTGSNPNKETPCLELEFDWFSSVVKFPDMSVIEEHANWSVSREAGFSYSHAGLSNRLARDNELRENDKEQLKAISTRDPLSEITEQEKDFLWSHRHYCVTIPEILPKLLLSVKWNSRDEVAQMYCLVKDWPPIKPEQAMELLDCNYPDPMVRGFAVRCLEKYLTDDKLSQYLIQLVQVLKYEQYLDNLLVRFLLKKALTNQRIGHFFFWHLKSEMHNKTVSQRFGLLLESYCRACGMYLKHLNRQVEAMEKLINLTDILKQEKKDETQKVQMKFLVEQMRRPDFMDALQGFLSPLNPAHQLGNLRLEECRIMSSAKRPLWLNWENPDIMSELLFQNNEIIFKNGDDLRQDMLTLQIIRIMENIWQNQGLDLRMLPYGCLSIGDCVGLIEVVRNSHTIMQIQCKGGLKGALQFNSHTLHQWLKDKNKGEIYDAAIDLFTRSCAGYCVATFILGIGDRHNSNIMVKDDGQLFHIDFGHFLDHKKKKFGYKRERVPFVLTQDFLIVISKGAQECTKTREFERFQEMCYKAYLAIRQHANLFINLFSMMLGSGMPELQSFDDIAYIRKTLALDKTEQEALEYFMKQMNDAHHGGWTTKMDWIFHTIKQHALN

Turning to `Cc1n[nH]c(=O)c2[nH]c3ccc(Br)cc3c12`, the concentration for half-maximal inhibition (IC50) was 3 µM in test [1]; 1.5 µM in test [2]; 5 µM in test [3]; 2 µM in [4]; 6 µM in [5]; 8 µM in test [6]. The IC50 in test [7] was determined as 3 µM.

Take `Cc1n[nH]c(=O)c2[nH]c3ccc(F)cc3c12`: the IC50 in test [8] was greater than 10 µM; in [1], 3 µM; in [2] it was 1.5 µM; in test [3], 5 µM; in [4], 4 µM; in [9] it was greater than 10 µM. Also, the IC50 was 4 µM in [5], 5.6 µM in test [10], 10 µM in test [6] and 2 µM in [7].

Consider `COc1ccc2[nH]c3c(=O)[nH]nc(C)c3c2c1`, for which the IC50 is greater than 10 µM in [8]; 7 µM in test [1]; 3 µM in test [2]; 15 µM in test [3]; 8 µM in test [4]; greater than 10 µM in test [9]. Moreover, the IC50 was 5 µM in [5], 5 µM in test [10], 20 µM in test [6] and 5 µM in test [7].

As for `Cc1n[nH]c(=O)c2c1c1cc(Br)ccc1n2Cc1ccc([N+](=O)[O-])cc1`, the IC50 in test [8] was 6 µM; in test [11] it was greater than 10 µM; in [1] it was 1.5 µM; in test [2] it was 1 µM; in test [3], 2 µM; in [4] it was 2 µM. Further, the IC50 is greater than 10 µM in test [9]; 4 µM in test [5]; greater than 10 µM in test [10]; 2 µM in [6]; 1 µM in test [7].

With `Cc1n[nH]c(=O)c2c1c1cc(Br)ccc1n2Cc1cccc([N+](=O)[O-])c1`, the 50% inhibitory concentration (IC50) is 5.1 µM in test [8]; 4.1 µM in test [11]; 5 µM in test [1]; 2 µM in test [2]; 4 µM in test [3]; 3 µM in test [4]. Further, the concentration for half-maximal inhibition (IC50) in test [9] is greater than 10 µM; in test [5], 5 µM; in [10], greater than 10 µM; in test [6] it was 5 µM; in test [7], 4 µM.

Regarding `Cc1n[nH]c(=O)c2c1c1cc(Br)ccc1n2Cc1ccc(C#N)cc1`, the IC50 in test [8] was 1.9 µM; in test [11] it was greater than 10 µM; in test [1], 2 µM; in test [2], 2 µM; in [3], 2 µM; in [4] it was 2 µM. The IC50 in [9] was greater than 10 µM; in [5], 4 µM; in test [10], greater than 10 µM; in test [6], 2 µM; in test [7], 3 µM.

In the case of `Cc1n[nH]c(=O)c2c1c1cc(Br)ccc1n2Cc1cccc(C#N)c1`, the IC50 amounted to 0.091 µM in [8]; 0.295 µM in [11]; 2.5 µM in test [1]; 2 µM in test [2]; 5 µM in test [3]; 2 µM in test [4]. The half-maximal inhibitory concentration (IC50) is greater than 10 µM in test [9]; 4 µM in test [5]; greater than 10 µM in test [10]; 4 µM in test [6]; 4 µM in test [7].

Take `COc1ccc(Cn2c3ccc(Br)cc3c3c(C)n[nH]c(=O)c32)cc1`: the IC50 in test [8] was 1.5 µM; in [11], 5.2 µM; in test [1], 2.5 µM; in [2] it was 1.5 µM; in test [3], 4 µM; in test [4], 2 µM. Also, the half-maximal inhibitory concentration (IC50) in test [9] was greater than 10 µM; in test [5] it was 5 µM; in test [10], greater than 10 µM; in [6] it was 4 µM; in [7], 5 µM.

Regarding `COc1cccc(Cn2c3ccc(Br)cc3c3c(C)n[nH]c(=O)c32)c1`, the IC50 worked out at 1.5 µM in [8]; 2.2 µM in [11]; 2 µM in test [1]; 2 µM in test [2]; 2 µM in test [3]; 2 µM in test [4]. The half-inhibitory concentration (IC50) in test [9] is greater than 10 µM; in test [5], 4 µM; in test [10] it was greater than 10 µM; in test [6] it was 3 µM; in test [7], 5 µM.

For the compound `Cc1n[nH]c(=O)c2c1c1cc(F)ccc1n2Cc1ccc([N+](=O)[O-])cc1`, the 50% inhibitory concentration (IC50) was greater than 10 µM in test [8]; 0.6 µM in test [1]; 5 µM in test [2]; 5 µM in test [3]; 2 µM in test [4]; greater than 10 µM in test [9]. The concentration for half-maximal inhibition (IC50) in [5] was 2 µM; in [10], greater than 10 µM; in [6], greater than 25 µM; in test [7], 5 µM.

`Cc1n[nH]c(=O)c2c1c1cc(F)ccc1n2Cc1cccc([N+](=O)[O-])c1`: the IC50 in [8] was greater than 10 µM; in [1] it was 0.7 µM; in test [2], 3 µM; in test [3] it was 4 µM; in [4], 2 µM; in test [9], greater than 10 µM. The IC50 is 0.8 µM in [5], greater than 10 µM in [10], greater than 25 µM in test [6] and 6 µM in [7].

Take `Cc1n[nH]c(=O)c2c1c1cc(F)ccc1n2Cc1ccc(C#N)cc1`: the IC50 in test [8] is greater than 10 µM; in test [1], 1 µM; in test [2] it was 3 µM; in [3] it was 5 µM; in test [4], 2 µM; in [9], greater than 10 µM. The 50% inhibitory concentration (IC50) was 1.5 µM in test [5], greater than 10 µM in test [10], greater than 25 µM in [6] and 4 µM in test [7].

Consider `Cc1n[nH]c(=O)c2c1c1cc(F)ccc1n2Cc1cccc(C#N)c1`, for which the 50% inhibitory concentration (IC50) was 5 µM in test [8]; 4 µM in test [1]; 3 µM in [2]; 6 µM in [3]; 2 µM in [4]; greater than 10 µM in [9]. In addition, the IC50 in test [5] is 12 µM; in [10] it was greater than 10 µM; in test [6] it was 8 µM; in test [7], 6 µM.

For the compound `COc1ccc(Cn2c3ccc(F)cc3c3c(C)n[nH]c(=O)c32)cc1`, the IC50 in test [8] is 4.2 µM; in test [1], 2.5 µM; in test [2] it was 1 µM; in test [3], 2 µM; in [4], 2 µM; in test [9], greater than 10 µM. For the same compound, the IC50 in test [5] is 2 µM; in test [10] it was greater than 10 µM; in test [6], 5 µM; in test [7], 3 µM.

As to `COc1cccc(Cn2c3ccc(F)cc3c3c(C)n[nH]c(=O)c32)c1`, the concentration for half-maximal inhibition (IC50) in test [8] was greater than 10 µM; in test [1], 0.4 µM; in test [2], 1.5 µM; in test [3] it was 4 µM; in test [4], 2 µM; in test [9] it was greater than 10 µM. Besides, the IC50 is 0.9 µM in test [5], greater than 10 µM in [10], greater than 25 µM in [6] and 2 µM in test [7].

Consider `COc1ccc2c(c1)c1c(C)n[nH]c(=O)c1n2Cc1ccc([N+](=O)[O-])cc1`, for which the IC50 was 2.6 µM in [8]; 3 µM in [1]; 3 µM in test [2]; 5 µM in test [3]; 5 µM in test [4]; greater than 10 µM in test [9]. The IC50 in test [5] is 2 µM; in test [10], greater than 10 µM; in test [6], 4 µM; in [7], 2.5 µM.

For the compound `COc1ccc2c(c1)c1c(C)n[nH]c(=O)c1n2Cc1cccc(C#N)c1`, the concentration for half-maximal inhibition (IC50) in test [8] was 3.3 µM; in test [1], 2 µM; in test [2], 2 µM; in test [3], 5 µM; in test [4] it was 3 µM; in [9], greater than 10 µM. Besides, the half-inhibitory concentration (IC50) was 3 µM in test [5], greater than 10 µM in test [10], 5 µM in test [6] and 4 µM in test [7].

Take `COc1ccc(Cn2c3ccc(OC)cc3c3c(C)n[nH]c(=O)c32)cc1`: the half-inhibitory concentration (IC50) in test [8], in test [9] and in [10] was greater than 10 µM each time.

As for `COc1cccc(Cn2c3ccc(OC)cc3c3c(C)n[nH]c(=O)c32)c1`, the 50% inhibitory concentration (IC50) in test [8] is 6.3 µM; in [1], 2.5 µM; in test [2], 1 µM; in test [3], 2 µM; in [4], 2 µM; in [9], greater than 10 µM. Further, the IC50 in test [5] was 3 µM; in test [10] it was greater than 10 µM; in test [6], 1 µM; in [7], 3 µM.

For `CC[C@H](CO)Nc1nc(NCc2ccccc2)c2ncn(C(C)C)c2n1` [SELICICLIB], the concentration for half-maximal inhibition (IC50) in test [1] is 10 µM; in test [3], 7 µM; in [6], greater than 25 µM; in [7], 20 µM.
